Experimental data taken from ChEMBL document CHEMBL1955783, “Identification and optimization of small molecule antagonists of vasoactive intestinal peptide receptor-1 (VIPR1)” (Bioorg Med Chem Lett, 2012).
Calls of active or inactive are those of the source. The rule behind the calls is not given here.

Legend:
[1] = biological target: T1, Vasoactive intestinal polypeptide receptor 1 (Rattus norvegicus) (UniProt P30083); test: Displacement of [125I]VIP from vasoactive intestinal peptide receptor 1 in rat RKE cell membrane after 3 hrs by TopCount assay; format: cell membranes
T1 sequence (whole entry): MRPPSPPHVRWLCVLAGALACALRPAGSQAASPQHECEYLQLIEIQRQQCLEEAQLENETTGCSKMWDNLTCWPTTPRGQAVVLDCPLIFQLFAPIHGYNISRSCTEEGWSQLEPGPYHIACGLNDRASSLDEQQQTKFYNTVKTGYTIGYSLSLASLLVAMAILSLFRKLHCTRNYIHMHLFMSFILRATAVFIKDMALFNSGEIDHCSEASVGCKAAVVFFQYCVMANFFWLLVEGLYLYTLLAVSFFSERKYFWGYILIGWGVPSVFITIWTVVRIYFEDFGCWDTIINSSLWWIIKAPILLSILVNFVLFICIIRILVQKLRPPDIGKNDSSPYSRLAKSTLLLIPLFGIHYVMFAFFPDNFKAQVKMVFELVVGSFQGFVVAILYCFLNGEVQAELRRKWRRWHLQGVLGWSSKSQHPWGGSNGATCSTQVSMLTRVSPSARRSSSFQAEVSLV
In short: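 Membranes from RKE-VIPR cells, 5 µg/well final, preincubated 10 min at room temperature with wheat germ agglutinin-coated PVT beads in 50 mM HEPES, 5 mM MgCl2, 1 mM CaCl2, 0.1% BSA. IC50 taken from a four-parameter logistic fit after subtracting nonspecific binding, defined with excess VIP.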

NCI-H727 [2] = test: Cytotoxicity against human NCI-H727 cells expressing VIPR1 up to 10 uM in presence of 2% serum; format: functional, cell-based
In short: (§1)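 Cell proliferation in H727, H1299 and Calu6 lines, chosen for high VIPR1 expression. Medium held 2% serum to limit albumin sequestration. Compounds were tested at concentrations up to 10 µM.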

Calu-6 [3] = test: Cytotoxicity against human Calu6 cells expressing VIPR1 up to 10 uM in presence of 2% serum; format: functional, cell-based; in short: as §1
[4] = biological target: T2, Vasoactive intestinal polypeptide receptor 1 (Rattus norvegicus, UniProt P30083); test: Antagonist activity at vasoactive intestinal peptide receptor 1 in rat RKE cells assessed as inhibition of VIP-induced intracellular cAMP accumulation incubated for 15 mins prior to VIP-stimulation measured after 30 mins by HTRF assay
T2 sequence (P30083 whole entry): T1 sequence (whole entry)

NCI-H1299 [5] = test: Cytotoxicity against human NCI-H1299 cells expressing VIPR1 up to 10 uM in presence of 2% serum; format: functional, cell-based; in short: as §1
NCI-H727 [6] = test: Cytotoxicity against human NCI-H727 cells expressing VIPR1 in presence of 2% serum; format: functional, cell-based; in short: as §1
NCI-H1299 [7] = test: Cytotoxicity against human NCI-H1299 cells expressing VIPR1 in presence of 2% serum; format: functional, cell-based; in short: as §1
Calu-6 [8] = test: Cytotoxicity against human Calu6 cells expressing VIPR1 in presence of 2% serum; format: functional, cell-based; in short: as §1

SMILES | Activity [1] | Activity (NCI-H727 [2]) | Activity (Calu-6 [3]) | IC50 [4] [nM] | Activity (NCI-H1299 [5]) | Activity (NCI-H727 [6]) | Activity (NCI-H1299 [7]) | Activity (Calu-6 [8])
Cc1cccc(-c2cc(C(C)(C)C)cc(C(C)C)c2CO)c1 | Active | inactive | inactive | 240 | inactive | – | – | –
COc1cccc(-c2cc(C(C)(C)C)cc(C(C)C)c2CO)c1 | Active | inactive | inactive | 200 | inactive | – | – | –
Cc1cccc(CCC(=O)Nc2sc3c(c2C#N)CCCC3)c1 | Active | – | – | 750 | – | inactive | inactive | inactive
CC(C)c1cc(C(C)(C)C)cc(-c2cccc(-c3ccccc3)c2)c1CO | Active | inactive | inactive | 210 | inactive | – | – | –
Cc1ccccc1-c1cc(C(C)(C)C)cc(C(C)C)c1CO | Active | inactive | inactive | > 50000 | inactive | – | – | –
CC(C)C(=O)Nc1sc2c(c1C#N)CCCC2 | Active | – | – | 3400 | – | inactive | inactive | inactive
N#Cc1c(NC(=O)C2CC2)sc2c1CCCC2 | Active | – | – | 2700 | – | inactive | inactive | inactive
COc1ccccc1-c1cc(C(C)(C)C)cc(C(C)C)c1CO | Active | inactive | inactive | 820 | inactive | – | – | –
N#Cc1c(NC(=O)Cc2cc3ccccc3s2)sc2c1CCCC2 | Active | – | – | 1900 | – | inactive | inactive | inactive
CSc1cccc(-c2cc(C(C)(C)C)cc(C(C)C)c2CO)c1 | Active | inactive | inactive | 170 | inactive | – | – | –
CC(C)c1cc(C(C)(C)C)cc(-c2cccc(C#N)c2)c1CO | Active | inactive | inactive | > 50000 | inactive | – | – | –
N#Cc1c(NC(=O)C2CCc3ccccc3C2)sc2c1CCCC2 (stereo not given) | Active | – | – | 12000 | – | inactive | inactive | inactive
CC(C)c1cc(C(C)(C)C)cc(-c2cccc(C(F)(F)F)c2)c1CO | Active | inactive | inactive | > 50000 | inactive | – | – | –
N#Cc1c(NC(=O)COc2ccccc2)sc2c1CCCC2 | Active | – | – | 9100 | – | inactive | inactive | inactive
Cc1ccccc1CCC(=O)Nc1sc2c(c1C#N)CCCC2 | Active | – | – | 11000 | – | inactive | inactive | inactive
COc1ccc(-c2cc(C(C)(C)C)cc(C(C)C)c2CO)cc1 | Active | inactive | inactive | 1300 | inactive | – | – | –
CC(C)c1cc(C(C)(C)C)cc(-c2ccccc2)c1CO | Active | inactive | inactive | 390 | inactive | – | – | –
CC(C)c1cc(C(C)(C)C)cc(-c2ccccc2-c2ccccc2)c1CO | Active | inactive | inactive | 3200 | inactive | – | – | –
CCC(=O)Nc1sc2c(c1C#N)CCCC2 | Active | – | – | 12000 | – | inactive | inactive | inactive
Cc1ccc(-c2cc(C(C)(C)C)cc(C(C)C)c2CO)cc1 | Active | inactive | inactive | 300 | inactive | – | – | –

SMILES | Activity [1] | Activity (NCI-H727 [2]) | Activity (Calu-6 [3]) | IC50 [4] [nM] | Activity (NCI-H1299 [5]) | Activity (NCI-H727 [6]) | Activity (NCI-H1299 [7]) | Activity (Calu-6 [8])
N#Cc1c(NC(=O)Cc2ccccc2)sc2c1CCCC2 | Active | – | – | 1600 | – | inactive | inactive | inactive
CC(C)c1cc(C(C)(C)C)cc(-c2ccc(Cl)cc2)c1CO | Active | inactive | inactive | 290 | inactive | – | – | –
N#Cc1c(NC(=O)C2CCC2)sc2c1CCCC2 | Active | – | – | 1800 | – | inactive | inactive | inactive
CC(C)c1cc(C(C)(C)C)cc(-c2cccc(N(C)C)c2)c1CO | Active | inactive | inactive | 310 | inactive | – | – | –
CC(C)c1cc(C(C)(C)C)cc(-c2ccc3ccccc3c2)c1CO | Active | inactive | inactive | 120 | inactive | – | – | –
CC(C)c1cc(C(C)(C)C)cc(-c2ccc(-c3ccccc3)cc2)c1CO | Active | inactive | inactive | 680 | inactive | – | – | –
N#Cc1c(NC(=O)CCc2ccc(Cl)cc2)sc2c1CCCC2 | Active | – | – | 1200 | – | inactive | inactive | inactive
N#Cc1c(NC(=O)C2CCCCC2)sc2c1CCCC2 | Active | – | – | 470 | – | inactive | inactive | inactive
N#Cc1c(NC(=O)CCc2ccccc2)sc2c1CCCC2 | Active | – | – | 290 | – | inactive | inactive | inactive
CC(C)c1cc(C(C)(C)C)cc(-c2cccc(Cl)c2)c1CO | Active | inactive | inactive | 100 | inactive | – | – | –
CC(C)c1cc(C(C)(C)C)cc(-c2cccc3ccccc23)c1CO | Active | inactive | inactive | 180 | inactive | – | – | –
COc1cccc(CCC(=O)Nc2sc3c(c2C#N)CCCC3)c1 | Active | – | – | 610 | – | inactive | inactive | inactive
CC(C)CC(=O)Nc1sc2c(c1C#N)CCCC2 | Active | – | – | 1900 | – | inactive | inactive | inactive
COc1ccc(CCC(=O)Nc2sc3c(c2C#N)CCCC3)cc1 | Active | – | – | 410 | – | inactive | inactive | inactive
N#Cc1c(NC(=O)C2Cc3ccccc3C2)sc2c1CCCC2 | Active | – | – | 17000 | – | inactive | inactive | inactive
Cc1ccc(CCC(=O)Nc2sc3c(c2C#N)CCCC3)cc1 | Active | – | – | 480 | – | inactive | inactive | inactive
N#Cc1c(NC(=O)Cc2cc3ccccc3[nH]2)sc2c1CCCC2 | Active | – | – | 50000 | – | inactive | inactive | inactive
N#Cc1c(NC(=O)C2CCCC2)sc2c1CCCC2 | Active | – | – | 470 | – | inactive | inactive | inactive
N#Cc1c(NC(=O)CC2Cc3ccccc3O2)sc2c1CCCC2 (stereo not given) | Active | – | – | 3800 | – | inactive | inactive | inactive
CC(=O)Nc1sc2c(c1C#N)CCCC2 | Active | – | – | 13000 | – | inactive | inactive | inactive
